Measurements published in ChEMBL document CHEMBL5357066, “Development of Novel Membrane Disrupting Lipoguanidine Compounds Sensitizing Gram-Negative Bacteria to Antibiotics” (ACS Med Chem Lett, 2024).
Calls of active or inactive are those of the source. No cut-off for these calls is given here.

Tests used:
Erythrocyte = experiment: Hemolytic activity in human Red blood cells at 512 microg/ml measured after 1 hrs by absorbance based assay; assay type: toxicity, cell-based; details: dose 512 µg/ml
Procedure, shortened: (§1)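 Titrations in PBS were incubated with freshly collected human red blood cells for 1 h at 37 °C. Controls were 0.1% Triton-X-100 (full lysis) and PBS alone (no lysis). After centrifugation, supernatant OD550 was read. % haemolysis = (AP−AB)/(AC−AB)×100. Data are means and standard error of three biological replicates.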

Pseudomonas aeruginosa [1] = experiment: Synergistic antibacterial activity against Pseudomonas aeruginosa PAO1 assessed as bacterial growth inhibition incubated for overnight in presence of […] by microbroth dilution method relative to control; assay type: functional
Procedure, shortened: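 Fixed-concentration combination MIC in TSB. The first agent was set in a two-fold dilution series (100 µL/well), then 50 µL/well of the second agent at a fixed concentration was added; PMBN was fixed at 30 µg/mL. Bacteria at OD 0.02 (50 µL) went into 150 µL of compounds, overnight at 37 °C. MIC was the lowest concentration without visible growth (<0.1 OD600).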

Acinetobacter baumannii [2] = experiment: Synergistic antibacterial activity against Acinetobacter baumannii AYE assessed as bacterial growth inhibition incubated for overnight in presence of PBMN by microbroth dilution method relative to control; assay type: functional
Procedure, shortened: (§2)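 Adapted broth microdilution in TSB. The test compound was in a 2-fold dilution series, with PMBN added at a fixed 30 µg/mL. Bacteria at OD 0.02 were added, and plates were incubated overnight at 37 °C. Growth/no growth was read as for the MIC (<0.1 OD600).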

Klebsiella pneumoniae [3] = experiment: Synergistic antibacterial activity against Klebsiella pneumoniae M6 assessed as bacterial growth inhibition incubated for overnight in presence of PBMN by microbroth dilution method relative to control; assay type: functional; procedure, shortened: as §2
Acinetobacter baumannii [4] = experiment: Synergistic antibacterial activity against Acinetobacter baumannii ATCC 17978 assessed as bacterial growth inhibition incubated for overnight in presence of PBMN by microbroth dilution method relative to control; assay type: functional; procedure, shortened: as §2
Pseudomonas aeruginosa [5] = experiment: Synergistic antibacterial activity against Pseudomonas aeruginosa NCTC 13437 assessed as bacterial growth inhibition incubated for overnight in presence of PBMN by microbroth dilution method relative to control; assay type: functional; procedure, shortened: as §2
Escherichia coli [6] = experiment: Synergistic antibacterial activity against Escherichia coli NCTC 12923 assessed as bacterial growth inhibition incubated for overnight in presence of PBMN by microbroth dilution method relative to control; assay type: functional; procedure, shortened: as §2
Klebsiella pneumoniae [7] = experiment: Synergistic antibacterial activity against Klebsiella pneumoniae NCTC 13368 assessed as bacterial growth inhibition incubated for overnight in presence of PBMN by microbroth dilution method relative to control; assay type: functional; procedure, shortened: as §2
Acinetobacter baumannii [8] = experiment: Synergistic antibacterial activity against Acinetobacter baumannii ATCC 17978 assessed as fold change in novobiocin MIC at <=0.25 times MIC incubated for overnight by microbroth dilution checkerboard assay relative to novobiocin alone; assay type: functional
Procedure, shortened: (§3)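 Checkerboard microdilution under MIC conditions (TSB, overnight, 37 °C). Two-fold series of each agent were combined on one plate before bacteria were added, and single-agent MICs were measured on the same plate. FIC = sum of combination MIC/alone MIC for each agent, taken from the most synergistic well. Three independent repeats, mean ± SD. ≤0.5 was taken as strong synergy and 0.5–<1 as weak.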

Acinetobacter baumannii [9] = experiment: Synergistic antibacterial activity against Acinetobacter baumannii AYE assessed as fold change in novobiocin MIC at <=0.25 times MIC incubated for overnight by microbroth dilution checkerboard assay relative to novobiocin alone; assay type: functional; procedure, shortened: as §3
Klebsiella pneumoniae [10] = experiment: Synergistic antibacterial activity against […] Klebsiella pneumoniae M6 assessed as novobiocin MIC at <=0.25 times MIC incubated for overnight by microbroth dilution checkerboard assay; assay type: functional
Procedure, shortened: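 Checkerboard run under the MIC conditions (TSB, overnight, 37 °C). Antibiotic and lipoguanidine 2-fold series were combined on one plate before bacteria were added. Growth/no-growth was scored as for the MIC (<0.1 OD600). Single-agent MICs were measured on the same plates. Three independent repeats were done.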

Klebsiella pneumoniae [11] = experiment: Synergistic antibacterial activity against Klebsiella pneumoniae NCTC 13368 assessed as fold change in novobiocin MIC at <=0.25 times MIC incubated for overnight by microbroth dilution checkerboard assay relative to novobiocin alone; assay type: functional; procedure, shortened: as §3
Pseudomonas aeruginosa [12] = experiment: Synergistic antibacterial activity against Pseudomonas aeruginosa NCTC 13437 assessed as novobiocin MIC at <=0.25 times MIC incubated for overnight by microbroth dilution checkerboard assay; assay type: functional
Procedure, shortened: (§4)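 Checkerboard microdilution in Tryptic Soy Broth, run like the MIC assay. Overnight TSB cultures were back-diluted to OD 0.01 and added 1:1 to the combined two-fold series of both agents, then incubated overnight at 37 °C. Growth/no-growth was called at <0.1 OD600. MICs alone were read on the same plates. FIC index came from the most synergistic well; three independent repeats, mean ± SD.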

Escherichia coli [13] = experiment: Synergistic antibacterial activity against Escherichia coli NCTC 12923 assessed as fold change in novobiocin MIC at <=0.25 times MIC incubated for overnight by microbroth dilution checkerboard assay relative to novobiocin alone; assay type: functional; procedure, shortened: as §3
Pseudomonas aeruginosa [14] = experiment: Synergistic antibacterial activity against Pseudomonas aeruginosa NCTC 13437 assessed as fold change in novobiocin MIC at <=0.25 times MIC incubated for overnight by microbroth dilution checkerboard assay relative to novobiocin alone; assay type: functional; procedure, shortened: as §3
Acinetobacter baumannii [15] = experiment: Synergistic antibacterial activity against Acinetobacter baumannii ATCC 17978 assessed as novobiocin MIC at <=0.25 times MIC incubated for overnight by microbroth dilution checkerboard assay; assay type: functional; procedure, shortened: as §3
Escherichia coli [16] = experiment: Synergistic antibacterial activity against Escherichia coli NCTC 12923 assessed as novobiocin MIC at <=0.25 times MIC incubated for overnight by microbroth dilution checkerboard assay; assay type: functional; procedure, shortened: as §3
Acinetobacter baumannii [17] = experiment: Synergistic antibacterial activity against Acinetobacter baumannii AYE assessed as novobiocin MIC at <=0.25 times MIC incubated for overnight by microbroth dilution checkerboard assay; assay type: functional; procedure, shortened: as §3
Klebsiella pneumoniae [18] = experiment: Synergistic antibacterial activity against Klebsiella pneumoniae M6 assessed as fold change in novobiocin MIC at <=0.25 times MIC incubated for overnight by microbroth dilution checkerboard assay relative to novobiocin alone; assay type: functional; procedure, shortened: as §3
Pseudomonas aeruginosa [19] = experiment: Synergistic antibacterial activity against Pseudomonas aeruginosa PAO1 assessed as novobiocin MIC at <=0.25 times MIC incubated for overnight by microbroth dilution checkerboard assay; assay type: functional; procedure, shortened: as §4
[20] = Hemolytic activity in human Red blood cells at 512 microg/ml measured after 1 hrs by absorbance based assay relative to control; assay type: toxicity, cell-based, Erythrocyte; details: red blood cells (erythrocytes), at 512 µg/mL, read-out: Activity; procedure, shortened: as §1
Klebsiella pneumoniae [21] = experiment: Potentiation of doxycycline induced antibacterial activity against Klebsiella pneumoniae NCTC 13368; assay type: functional, organism-based
[22] = Toxicity in Galleria mellonella larvae assessed as reduction in animal survival at 10 to 50 mg/kg measured for 120 hrs; assay type: organism-based; details: in vivo, dose 10-50 mg/kg
Procedure, shortened: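 Wax moth larvae, assumed 300 mg mean weight with 50 µL haemolymph, 10 per group. Each was injected via the front proleg with 10 µL of compound at 50, 20 or 10 mg/kg, or PBS only. Larvae were held at 37 °C for 5 days and scored live/dead every 24 h; dead meant no response to physical stimuli.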

Acinetobacter baumannii [23] = experiment: Synergistic antibacterial activity against Acinetobacter baumannii AYE assessed as reduction in rifampicin MIC at 32 microg/ml incubated for overnight by microbroth dilution checkerboard assay; assay type: functional, organism-based; details: dose 32.0 µg/ml; procedure, shortened: as §3

Compound	Activity (Erythrocyte)	inhibition (INH) (Pseudomonas aeruginosa [1])	inhibition (INH) (Acinetobacter baumannii [2])	inhibition (INH) (Klebsiella pneumoniae [3])	inhibition (INH) (Acinetobacter baumannii [4])	inhibition (INH) (Pseudomonas aeruginosa [5])	inhibition (INH) (Escherichia coli [6])	inhibition (INH) (Klebsiella pneumoniae [7])	fold change (FC) (Acinetobacter baumannii [8])	fold change (FC) (Acinetobacter baumannii [9])	MIC (Klebsiella pneumoniae [10])	fold change (FC) (Klebsiella pneumoniae [11])	MIC (Pseudomonas aeruginosa [12])	fold change (FC) (Escherichia coli [13])	fold change (FC) (Pseudomonas aeruginosa [14])	MIC (Acinetobacter baumannii [15])	MIC (Escherichia coli [16])	MIC (Acinetobacter baumannii [17])	fold change (FC) (Klebsiella pneumoniae [18])	MIC (Pseudomonas aeruginosa [19])	also measured
CCCCCCCCCCCCNC(=N)NCCCCN	Toxic	<20%	<20%	<20%	<20%	<20%	<20%	<20%													
CC/C=C\C/C=C\C/C=C\CCCCCCCCNC(=N)NCCCCN	Toxic								>=4	>=4	8 µg/mL	0	> 128 µg/mL	0	0	≤ 0.125 µg/mL	32 µg/mL	≤ 0.125 µg/mL	>=4	> 128 µg/mL	
CCCCCCCC/C=C\CCCCCCCCNC(=N)NCCCCN	Toxic	<20%	<20%	<20%	<20%	<20%	<20%	<20%	>=4	>=4	16 µg/mL	0	> 128 µg/mL	0	0	≤ 0.125 µg/mL	> 128 µg/mL	≤ 0.125 µg/mL	>=4	> 128 µg/mL	
CCCCC/C=C\C/C=C\CCCCCCCCNC(=N)NCCCCN	Toxic								0	>=4	64 µg/mL	0	> 128 µg/mL	0	0	1 µg/mL	> 128 µg/mL	1 µg/mL	0	> 128 µg/mL	hemolysis at 1 h, 512 microg/ml [20]: 100%
CCCCCCCCCCNC(=N)NCCCCN		<20%	<20%	<20%	<20%	<20%	<20%	<20%	>=4	>=4	4 µg/mL	>=4	8 µg/mL	>=4	>=4	0.25 µg/mL	0.5 µg/mL	≤ 0.125 µg/mL	>=4	2 µg/mL	Activity (Klebsiella pneumoniae [21]): Active; hemolysis at 1 h, 512 microg/ml [20]: 8.2%; Activity [22]: Non-Toxic; Activity (Acinetobacter baumannii [23]): Active
CCCCCCCC/C=C\CCCCCCCCNC(=N)NCCCCNC(=N)N	Toxic	<20%	<20%	<20%	<20%	<20%	<20%	<20%	>=4	0	1 µg/mL	0	> 128 µg/mL	>=4	0	≤ 0.125 µg/mL	4 µg/mL	≤ 0.125 µg/mL	>=4	> 128 µg/mL	
